# In ChEMBL document CHEMBL4177720, “Towards smart biocide-free anti-biofilm strategies: Click-based synthesis of cinnamide analogues as anti-biofilm compounds against marine bacteria” (Bioorg Med Chem Lett, 2018):
# What was measured:
# [1] = system: Pseudoalteromonas lipolytica; assay: Anti-biofilm activity against Pseudoalteromonas lipolytica TC8 assessed as inhibition of bacterial adhesion incubated for 15 hrs at 20 degC by Syto 61 dye based fluorimetric assay; assay type: functional, organism-based; conditions: TC8, 15 h
# How it was run: (§1)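 Cells were grown in VNSS at 20°C to stationary phase, centrifuged, and resuspended in artificial sea water (ASW) to OD600 0.2-0.4. Suspension (100 µL) plus 100 µL diluted compound, in triplicate, with ASW-only adhesion control, was held 15 h at 20°C. After three 36 g/L NaCl washes, adhered cells were stained 10 min at room temperature with 40 µmol/L Syto 61. Fluorescence read at ex 615/em 670 nm; EC50 from dose-response fit.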
# Pseudoalteromonas ulvae [2] = assay: Anti-biofilm activity against Pseudoalteromonas ulvae TC14 assessed as inhibition of bacterial adhesion incubated for 15 hrs at 20 degC by Syto 61 dye based fluorimetric assay; assay type: functional, organism-based; conditions: TC14, 15 h; how it was run: as §1
# Paracoccus sp. = assay: Anti-biofilm activity against Paracoccus sp. 4M6 assessed as inhibition of bacterial adhesion incubated for 15 hrs at 20 degC by Syto 61 dye based fluorimetric assay; assay type: functional; conditions: Paracoccus sp. (in: a-proteobacteria), 4M6, 15 h; how it was run: as §1
# Pseudoalteromonas ulvae [3] = assay: Effect on cell viability of Pseudoalteromonas ulvae TC14 at 100 uM measured every hr during 6 hrs by resazurin based assay; assay type: organism-based
# How it was run: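 Exponential-phase cells (VNSS, 20°C, 120 rpm) were resuspended in VNSS to OD600 0.1. 20 µL inoculated into 180 µL compound in VNSS, triplicate, at 100 µM, with solvent and medium controls. OD600 was read hourly for 6 h. Resazurin (50 µM) was then added, and fluorescence after 2 h gave percent viability versus untreated.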
# Pseudoalteromonas ulvae [4] = assay: Effect on cell growth of Pseudoalteromonas ulvae TC14 at 100 uM measured every hr during 6 hrs by turbidity (OD600) measurement
Compound,EC50 [1],EC50 (Pseudoalteromonas ulvae [2]),EC50 (Paracoccus sp.),Activity (Pseudoalteromonas ulvae [3]),Activity (Pseudoalteromonas ulvae [4])
COc1cccc(-n2cc(C(=O)NCCc3ccc(O)cc3)nn2)c1,276 µM,204 µM,> 300 µM,,
COc1ccc(CCNC(=O)c2cn(-c3ccc(OC)cc3)nn2)cc1,> 300 µM,11.3 µM,260 µM,Non-Toxic,Non-Toxic
COc1ccc(CCNC(=O)c2cn(-c3cccc(OC)c3)nn2)cc1,> 300 µM,11.4 µM,216 µM,Non-Toxic,Non-Toxic
COc1ccc(-n2cc(C(=O)NCCc3cccc(OC)c3)nn2)cc1,142 µM,52.3 µM,214 µM,,Non-Toxic
COc1ccc(-n2cc(C(=O)NCCc3ccc(OC)c(OC)c3)nn2)cc1,> 300 µM,54.6 µM,162 µM,Non-Toxic,Non-Toxic
COc1cccc(-n2cc(C(=O)NCCc3ccc(OC)c(OC)c3)nn2)c1,> 300 µM,73.7 µM,154 µM,,
COc1cccc(CCNC(=O)c2cn(-c3cccc(OC)c3)nn2)c1,> 300 µM,80.6 µM,226 µM,,
COc1ccc(-n2cc(C(=O)NCCc3ccc(O)cc3)nn2)cc1,> 300 µM,115 µM,220 µM,,
CC1(C)S[C@@H]2[C@H](NC(=O)[C@H](N)c3ccccc3)C(=O)N2[C@H]1C(=O)O [AMPICILLIN],,,,Toxic,
O=C(/C=C/c1ccc(O)cc1)NCCc1ccc(O)cc1 [N-P-COUMAROYL TYRAMINE],> 300 µM,75.5 µM,> 300 µM,,
